From ChEMBL document CHEMBL5724801, “EUbOPEN Chemogenomics Library - Multiplex” (2024)
“And” between values parts separate entries of the source, which are not always exact repeats. Equal entries are not always repeated.

Tested on: HEK-293T
Assay: Multiplex assay against HEK293T
Format: toxicity, cell-based
Details: human
Outline: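 At seeding, live cells were stained with Hoechst33342, BioTracker Green Microtubule Cytoskeleton Dye, MitoTracker Red and Annexin V Alexa Fluor 680. After compound addition they were imaged on a CQ1 microscope at 37°C and 5% CO2, and CellPathfinder machine-learning gating sorted them into Hoechst high-intensity objects or normal cells, with normal cells further split into healthy, pyknosed or fragmented nuclei and pyknosed cells into mitotic or apoptotic. Tubulin, mitochondrial-mass and membrane-permeability phenotypes are given as per cents of cells with healthy nuclei.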

[1] = 12 h, 1 µM, compound concentration 1 uM
[2] = 12 h, 10 µM, compound concentration 10 uM
[3] = 24 h, 1 µM, compound concentration 1 uM
[4] = 24 h, 10 µM, compound concentration 10 uM
[5] = 48 h, 1 µM, compound concentration 1 uM
[6] = 48 h, 10 µM, compound concentration 10 uM

CC(C)Oc1ccc(F)c(-c2cnc(N)c(C(=O)Nc3cnccc3N3CCC[C@@H](C(=O)O)C3)n2)c1
Population Apoptotic (%) [1]: 7.53% and 11.02%
Population Fragmented Nuclei (%) [1]: 1.12% and 6.54%
Population Hoechst High Intensity Objects (%) [1]: 0.28% and 0%
Population Membrane Permeable-Phenotype (%) [1]: 0% and 4%
Population Mitochondria Different-Phenotype (%) [1]: 34.13% and 12%
Population Mitotic Cells (%) [1]: 92.47% and 88.98%
Population Normal (%) [1]: 99.72% and 100%
Population Pyknosed Nuclei (%) [1]: 40.78% and 77.12%
Total Cell Count [1]: 359 and 153
Population Apoptotic (%) [2]: 24.14% and 33.33%
Population Fragmented Nuclei (%) [2]: 7.04% and 7.45%
Population Hoechst High Intensity Objects (%) [2]: 1.97% and 0%
Population Membrane Permeable-Phenotype (%) [2]: 4.08% and 0%
Population Mitochondria Different-Phenotype (%) [2]: 31.63% and 17.39%
Population Mitotic Cells (%) [2]: 75.86% and 66.67%
Population Normal (%) [2]: 98.03% and 100%
Population Pyknosed Nuclei (%) [2]: 43.72% and 78.26%
Population Tubulin-Different-Phenotype (%) [2]: 70.41% and 47.83%
Total Cell Count [2]: 203 and 161
Population Apoptotic (%) [3]: 17% and 27.27%
Population Fragmented Nuclei (%) [3]: 0.79% and 9.15%
Population Hoechst High Intensity Objects (%) [3]: 0%
Population Membrane Permeable-Phenotype (%) [3]: 1.73% and 0%
Population Mitochondria Different-Phenotype (%) [3]: 12.59% and 10%
Population Mitotic Cells (%) [3]: 83% and 72.73%
Population Normal (%) [3]: 100%
Population Tubulin-Different-Phenotype (%) [3]: 24.69% and 10%
Population Apoptotic (%) [4]: 20.45% and 46.61%
Population Fragmented Nuclei (%) [4]: 3.49% and 7.1%
Population Healthy Nuclei (%) [4]: 62.4% and 28.42%
Population Hoechst High Intensity Objects (%) [4]: 0.77% and 0%
Population Membrane Permeable-Phenotype (%) [4]: 1.86% and 0%
Population Mitochondria Different-Phenotype (%) [4]: 33.54% and 11.54%
Population Mitotic Cells (%) [4]: 79.55% and 53.39%
Population Normal (%) [4]: 99.23% and 100%
Population Pyknosed Nuclei (%) [4]: 34.11% and 64.48%
Total Cell Count [4]: 260 and 183
Population Apoptotic (%) [5]: 8.84% and 23.26%
Population Fragmented Nuclei (%) [5]: 3.08% and 2.66%
Population Healthy Nuclei (%) [5]: 77.03% and 51.6%
Population Hoechst High Intensity Objects (%) [5]: 0.22% and 0%
Population Membrane Permeable-Phenotype (%) [5]: 3.42% and 2.06%
Population Mitochondria Different-Phenotype (%) [5]: 29.39% and 26.8%
Population Mitotic Cells (%) [5]: 91.16% and 76.74%
Population Normal (%) [5]: 99.78% and 100%
Population Pyknosed Nuclei (%) [5]: 19.89% and 45.74%
Population Apoptotic (%) [6]: 31.37% and 50.7%
Population Fragmented Nuclei (%) [6]: 10.59% and 8.51%
Population Healthy Nuclei (%) [6]: 74.41% and 53.72%
Population Hoechst High Intensity Objects (%) [6]: 0.29% and 0.53%
Population Membrane Permeable-Phenotype (%) [6]: 7.11% and 0.99%
Population Mitochondria Different-Phenotype (%) [6]: 69.96% and 27.72%
Population Mitotic Cells (%) [6]: 68.63% and 49.3%
Population Normal (%) [6]: 99.71% and 99.47%
Population Pyknosed Nuclei (%) [6]: 15% and 37.77%
Population Tubulin-Different-Phenotype (%) [6]: 27.67% and 73.27%
Total Cell Count [6]: 341 and 189

COc1ccc2nc3ccc(OC)cc3c(SCCCN)c2c1.Cl
Population Apoptotic (%) [1]: 9.64% and 17.91%
Population Fragmented Nuclei (%) [1]: 1.39% and 4.49%
Population Hoechst High Intensity Objects (%) [1]: 0.55% and 0%
Population Membrane Permeable-Phenotype (%) [1]: 1.06% and 0%
Population Mitotic Cells (%) [1]: 90.36% and 82.09%
Population Normal (%) [1]: 99.45% and 100%
Population Pyknosed Nuclei (%) [1]: 46.24% and 85.9%
Population Tubulin-Different-Phenotype (%) [1]: 5.85% and 13.33%
Total Cell Count [1]: 361 and 156
Population Apoptotic (%) [2]: 19.66% and 51.55%
Population Fragmented Nuclei (%) [2]: 81.39% and 89.94%
Population Healthy Nuclei (%) [2]: 8.58% and 2.44%
Population Hoechst High Intensity Objects (%) [2]: 3.16% and 0.62%
Population Membrane Permeable-Phenotype (%) [2]: 0% and 3.23%
Population Mitochondria Different-Phenotype (%) [2]: 15% and 9.68%
Population Mitotic Cells (%) [2]: 80.34% and 48.45%
Population Normal (%) [2]: 96.84% and 99.38%
Population Pyknosed Nuclei (%) [2]: 10.03% and 7.63%
Population Tubulin-Different-Phenotype (%) [2]: 31% and 48.39%
Total Cell Count [2]: 1204 and 1280
Population Apoptotic (%) [3]: 11.89% and 22.43%
Population Fragmented Nuclei (%) [3]: 1.64% and 2.45%
Population Healthy Nuclei (%) [3]: 72.36% and 31.9%
Population Hoechst High Intensity Objects (%) [3]: 0% and 0.61%
Population Membrane Permeable-Phenotype (%) [3]: 1.51% and 3.85%
Population Mitochondria Different-Phenotype (%) [3]: 22.86% and 15.38%
Population Mitotic Cells (%) [3]: 88.11% and 77.57%
Population Normal (%) [3]: 100% and 99.39%
Population Pyknosed Nuclei (%) [3]: 26% and 65.64%
Population Tubulin-Different-Phenotype (%) [3]: 16.33% and 11.54%
Population Apoptotic (%) [4]: 66.98% and 59.74%
Population Fragmented Nuclei (%) [4]: 80.88% and 91.28%
Population Healthy Nuclei (%) [4]: 10.6% and 3.22%
Population Hoechst High Intensity Objects (%) [4]: 1.74% and 0.85%
Population Membrane Permeable-Phenotype (%) [4]: 2.27% and 2.22%
Population Mitochondria Different-Phenotype (%) [4]: 31.06% and 15.56%
Population Mitotic Cells (%) [4]: 33.02% and 40.26%
Population Normal (%) [4]: 98.26% and 99.15%
Population Pyknosed Nuclei (%) [4]: 8.51% and 5.5%
Population Tubulin-Different-Phenotype (%) [4]: 37.88% and 35.56%
Total Cell Count [4]: 1267 and 1411
Population Fragmented Nuclei (%) [5]: 3.15% and 5.62%
Population Healthy Nuclei (%) [5]: 85.43% and 51.69%
Population Hoechst High Intensity Objects (%) [5]: 0.08% and 0.56%
Population Membrane Permeable-Phenotype (%) [5]: 4.52% and 2.17%
Population Mitochondria Different-Phenotype (%) [5]: 15.94% and 31.52%
Population Mitotic Cells (%) [5]: 95.17% and 75%
Population Normal (%) [5]: 99.92% and 99.44%
Population Apoptotic (%) [6]: 52.58% and 29.51%
Population Fragmented Nuclei (%) [6]: 73.59% and 92.69%
Population Hoechst High Intensity Objects (%) [6]: 4.79% and 2.09%
Population Membrane Permeable-Phenotype (%) [6]: 4.62% and 6.67%
Population Mitochondria Different-Phenotype (%) [6]: 54.23% and 53.33%
Population Mitotic Cells (%) [6]: 47.42% and 70.49%
Population Normal (%) [6]: 95.21% and 97.91%
Population Pyknosed Nuclei (%) [6]: 7.17% and 4.2%
Total Cell Count [6]: 1420 and 1482

COc1ccc2c(c1)C(C(=O)N(Cc1ccc(N(C)C)cc1)c1ccc(C(C)C)cc1)CCC2.Cl (stereo not given)
Population Apoptotic (%) [1]: 30% and 43%
Population Fragmented Nuclei (%) [1]: 6% and 5%
Population Healthy Nuclei (%) [1]: 80% and 79%
Population Hoechst High Intensity Objects (%) [1]: 7% and 4%
Population Membrane Permeable-Phenotype (%) [1]: 0%
Population Mitochondria Different-Phenotype (%) [1]: 39% and 61%
Population Mitotic Cells (%) [1]: 70% and 56%
Population Normal (%) [1]: 92% and 95%
Population Pyknosed Nuclei (%) [1]: 13% and 14%
Population Tubulin-Different-Phenotype (%) [1]: 27% and 23%
Total Cell Count [1]: 413 and 330
Population Apoptotic (%) [2]: 60% and 63%
Population Fragmented Nuclei (%) [2]: 9% and 4%
Population Healthy Nuclei (%) [2]: 78% and 77%
Population Hoechst High Intensity Objects (%) [2]: 10% and 6%
Population Membrane Permeable-Phenotype (%) [2]: 0%
Population Mitochondria Different-Phenotype (%) [2]: 60% and 75%
Population Mitotic Cells (%) [2]: 39% and 36%
Population Normal (%) [2]: 89% and 93%
Population Pyknosed Nuclei (%) [2]: 11% and 17%
Population Tubulin-Different-Phenotype (%) [2]: 64% and 57%
Total Cell Count [2]: 383 and 361
Population Apoptotic (%) [3]: 31% and 60%
Population Fragmented Nuclei (%) [3]: 9% and 7%
Population Healthy Nuclei (%) [3]: 81% and 79%
Population Hoechst High Intensity Objects (%) [3]: 3% and 6%
Population Membrane Permeable-Phenotype (%) [3]: 0%
Population Mitochondria Different-Phenotype (%) [3]: 20% and 33%
Population Mitotic Cells (%) [3]: 68% and 40%
Population Normal (%) [3]: 96% and 93%
Population Pyknosed Nuclei (%) [3]: 8% and 13%
Population Tubulin-Different-Phenotype (%) [3]: 13% and 11%
Total Cell Count [3]: 567 and 399
Population Apoptotic (%) [4]: 35% and 45%
Population Fragmented Nuclei (%) [4]: 9% and 7%
Population Healthy Nuclei (%) [4]: 73% and 76%
Population Hoechst High Intensity Objects (%) [4]: 10% and 6%
Population Membrane Permeable-Phenotype (%) [4]: 1% and 0%
Population Mitochondria Different-Phenotype (%) [4]: 51% and 60%
Population Mitotic Cells (%) [4]: 64% and 55%
Population Normal (%) [4]: 89% and 93%
Population Pyknosed Nuclei (%) [4]: 17% and 16%
Population Tubulin-Different-Phenotype (%) [4]: 70% and 60%
Total Cell Count [4]: 409 and 389
Population Apoptotic (%) [5]: 20% and 46%
Population Fragmented Nuclei (%) [5]: 12%
Population Healthy Nuclei (%) [5]: 80% and 81%
Population Hoechst High Intensity Objects (%) [5]: 1% and 4%
Population Membrane Permeable-Phenotype (%) [5]: 1% and 0%
Population Mitochondria Different-Phenotype (%) [5]: 10% and 17%
Population Mitotic Cells (%) [5]: 79% and 53%
Population Normal (%) [5]: 98% and 95%
Population Pyknosed Nuclei (%) [5]: 6%
Population Tubulin-Different-Phenotype (%) [5]: 10% and 15%
Total Cell Count [5]: 968 and 631
Population Apoptotic (%) [6]: 59% and 36%
Population Fragmented Nuclei (%) [6]: 15% and 11%
Population Healthy Nuclei (%) [6]: 75% and 79%
Population Hoechst High Intensity Objects (%) [6]: 9% and 3%
Population Membrane Permeable-Phenotype (%) [6]: 6% and 2%
Population Mitochondria Different-Phenotype (%) [6]: 25% and 24%
Population Mitotic Cells (%) [6]: 40% and 63%
Population Normal (%) [6]: 90% and 96%
Population Pyknosed Nuclei (%) [6]: 9% and 8%
Population Tubulin-Different-Phenotype (%) [6]: 53% and 50%
Total Cell Count [6]: 558 and 482
